ChEMBL document CHEMBL1795252, “New class azaphilone produced by a marine fish-derived Chaetomium globosum. The stereochemistry and biological activities” (Bioorg Med Chem, 2011)

Legend:
Format in all cases: functional, cell-based
HL-60 = test: Cytotoxicity against human HL60 cells after 72 hrs by MTT assay; settings: HL-60, 72 h
Method in brief: (§1)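 Cells grown in Eagle's MEM with 10% fetal calf serum at 37 °C, 5% CO2. Test material dissolved in DMSO (10 mM stock), diluted in medium to 200, 20 and 2 µM working solutions, combined with cell suspension (1 × 10^5 cells/ml). Incubated 72 h at 37 °C, MTT labeling, formazan dissolved in 20% SDS/0.1 N HCl, absorbance 540 nm. Growth as % of untreated control; triplicate assays; IC50 from semilog plots of averaged data.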

L1210 = test: Cytotoxicity against mouse L1210 cells after 72 hrs by MTT assay; settings: L1210, 72 h; method in brief: as §1
KB = test: Cytotoxicity against human KB cells after 72 hrs by MTT assay; method in brief: as §1
P388 = test: Cytotoxicity against mouse P388 cells after 72 hrs by MTT assay; settings: P388, 72 h; method in brief: as §1

Row | Structure (SMILES) | IC50 (HL-60) [nM] | IC50 (L1210) [nM] | IC50 (KB) [nM] | IC50 (P388) [nM]
1 | C/C=C(\C)C(=O)C[C@H]1C2=COC(/C=C/[C@H](C)[C@@H](C)O)=CC2=C(Cl)C(=O)[C@@]1(C)O | 1000 | 1600 | 1200 | 
2 | O=c1[nH]cc(F)c(=O)[nH]1 [FLUOROURACIL] | 2700 | 1100 | 7700 | 1700
3 | C/C=C(\Cl)C(=O)[C@@](C)(O)[C@H]1CC(=O)C(C)=C2C=C(/C=C/[C@@H](C)[C@@H](C)O)OC=C21 [CHAETOMUGILIN P] | 1200 | 1500 | 1800 | 700
4 | C[C@H](O)[C@@H](C)/C=C/C1=CC2=C(Cl)C(=O)[C@](C)(O)[C@@H](O)[C@@H]2CO1 [CHAETOMUGILIN R] | 51800 | 67100 | 67100 | 32000
5 | C/C=C(\C)C(=O)C[C@H]1C2=COC(/C=C/[C@@H](C)[C@@H](C)O)=CC2=C(Cl)C(=O)[C@@]1(C)O [CHAETOMUGILIN I] | 1100 | 1900 | 2300 | 1100
